This note sets out measurements from PubChem BioAssay.

Test [1] is described as follows: reducers of endogenous Her2 protein level, primary screen, SKBR3 breast tumor cells, AlphaScreen, ATP viability (AID 461;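 active = Her2 level under about 52% in both replicate screens, with viability over 70% of control, limit read from the data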;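 as to Her2 level: lower value means less Her2 protein in the cells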;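 as to viability: percent of carrier control wells set as 100% viability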). The note with it: 18-24 h, measured here: SKBR3 viability, ATP luminescence, at 10 µM.
The target of test [2] is Receptor tyrosine-protein kinase erbB-2 (Homo sapiens) (UniProt P04626). The description is as above. Particulars: 18-24 h, at 10 µM, stronger effect = lower value.
Sequence of Receptor tyrosine-protein kinase erbB-2 (Homo sapiens) (P04626 whole entry, looked up): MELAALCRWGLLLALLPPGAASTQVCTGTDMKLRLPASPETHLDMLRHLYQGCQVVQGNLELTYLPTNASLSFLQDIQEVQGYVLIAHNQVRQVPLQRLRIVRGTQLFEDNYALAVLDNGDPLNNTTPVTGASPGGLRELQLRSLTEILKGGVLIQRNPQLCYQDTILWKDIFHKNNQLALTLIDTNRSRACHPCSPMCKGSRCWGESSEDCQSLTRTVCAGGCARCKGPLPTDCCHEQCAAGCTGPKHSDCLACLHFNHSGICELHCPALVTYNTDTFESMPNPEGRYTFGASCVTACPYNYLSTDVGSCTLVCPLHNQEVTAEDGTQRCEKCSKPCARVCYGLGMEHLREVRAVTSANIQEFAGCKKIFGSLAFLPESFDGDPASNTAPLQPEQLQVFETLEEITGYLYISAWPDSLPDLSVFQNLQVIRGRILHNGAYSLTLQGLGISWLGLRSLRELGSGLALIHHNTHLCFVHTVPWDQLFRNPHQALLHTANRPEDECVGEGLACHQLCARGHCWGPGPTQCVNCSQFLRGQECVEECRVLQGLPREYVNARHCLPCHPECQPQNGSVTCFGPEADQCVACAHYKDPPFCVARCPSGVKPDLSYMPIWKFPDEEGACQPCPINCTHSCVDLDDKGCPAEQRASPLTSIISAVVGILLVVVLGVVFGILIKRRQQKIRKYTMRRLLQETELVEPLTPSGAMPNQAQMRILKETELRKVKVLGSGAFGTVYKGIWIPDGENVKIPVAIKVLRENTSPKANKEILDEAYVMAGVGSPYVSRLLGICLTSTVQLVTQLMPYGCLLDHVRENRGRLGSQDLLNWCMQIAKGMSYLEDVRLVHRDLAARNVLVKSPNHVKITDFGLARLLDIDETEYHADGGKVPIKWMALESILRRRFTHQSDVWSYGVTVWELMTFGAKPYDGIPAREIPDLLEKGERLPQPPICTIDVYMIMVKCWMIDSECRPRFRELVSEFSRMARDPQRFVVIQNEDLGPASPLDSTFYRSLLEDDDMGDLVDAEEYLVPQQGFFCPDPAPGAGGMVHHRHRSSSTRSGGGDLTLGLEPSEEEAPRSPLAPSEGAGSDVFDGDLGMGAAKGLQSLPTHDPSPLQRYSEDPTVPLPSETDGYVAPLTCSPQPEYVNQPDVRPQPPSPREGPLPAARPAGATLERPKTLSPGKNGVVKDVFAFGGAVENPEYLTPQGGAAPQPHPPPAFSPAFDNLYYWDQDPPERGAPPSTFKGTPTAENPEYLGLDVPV
A short description of test [3]: SK-BR-3 cell growth inhibitors, pilot screen, 24 h, human (AID 572;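 active = viability at or below 10% of carrier control in both of two separate runs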;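 also: compound exposure lasted between 18 and 24 h rather than exactly 24 h; 100% = carrier-treated control wells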). Particulars: SK-BR-3 viability, CellTiter-Glo luminescence, at 10 µM, stronger effect = lower value.
Test [4] is described as follows: HUVEC growth inhibition – cell-based, human, primary screen (AID 575;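 active = viability at or below 30% in both replicate assays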;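 also: 100% = median of untreated cell wells with 0.1% DMSO on each plate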). Particulars: HUVEC proliferation, CellTiter-Glo luminescence, 72 h; at 10 µM; stronger effect = lower value. In a few lines: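 System: primary human umbilical vein endothelial cells; Quantity: 1250 endothelial cells in each well; Buffer or medium: supplemented EBM, 2% fetal bovine serum; Doses: one dose, 10 µM final, 0.1% DMSO; Incubation: 72 h compound incubation; Technique: ATP-based CellTiter-Glo luminescent read; Evaluation: percent of median DMSO-control luminescence; Controls: vehicle and MePR control wells.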

Test [5] can be described thus: growth inhibitors of H69AR lung tumor, primary screen, human, duplicate replicates (AID 580).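 Also: 100% = mean luminescence of untreated wells and 0% = no signal.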 The note with it: H69AR lung tumor cells viability, ATP luminescence, 72 h; at 10 µM; stronger effect = lower value.
A short description of test [6]: reversal of MRP1-mediated doxorubicin resistance, pilot screen, H69AR cells, doxorubicin co-treatment (AID 601;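 active = viability loss from added drug above about 55%, and viability with drug at most 40%, in both replicates, limit read from the data, passing the limit was not always enough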). Particulars: CellTiter-Glo, 72 h, at 10 µM; for differential viability (reversal): stronger effect = higher value.
Test [7] in a line: 384-well plate pilot, post-Golgi transport modulator project, inhibition of yeast transport mutant growth (AID 636; in the data active = inhibition above about 31%). Particulars: absorbance 615 nm, about 18 h, stronger effect = higher value.
Test [8] in a line: growth suppression of yeast trafficking mutant, preliminary HTS, modulators of trafficking downstream of Golgi apparatus project, 1536-format plate, OD 615 nm (AID 637; in the data active = inhibition above about 30%). The note with it: yeast transport mutant growth, absorbance 615 nm, 18 h; stronger effect = higher value.
Where [9] appears, read: H69AR cells + 2 uM doxorubicin, measured here: viability with 2 uM doxorubicin, stronger effect = lower value.
The mark [10] stands for this setting: H69AR cells, compound alone cytotoxicity.

The source made the active and inactive calls.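 The calls were made as follows, unless noted: active = viability at or under a set limit in both replicates, limit being median viability minus 3 SD (cut at about 48% in these data, passing the limit was not always enough); inconclusive = at or under the limit in just one replicate; inactive = at or above the limit in both replicates.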

Take `Cc1cc(C)n(-c2cc(N3CCOCC3)nc(-c3ccccc3)n2)n1`: the viability is 85% in test [1]; 85% (inactive) in test [3]; 75.7% (inactive) in test [4]; 73.6% (inactive) in test [5]; 81% in test [6] (setting [9]); 73.6% in test [6] (setting [10]). Moreover, in test [2], the Her2 level is 104% (inactive). The differential viability (reversal) in test [6] (H69AR cells + 2 uM doxorubicin) is -7.4% (inactive). Moreover, the inhibition in test [7] was -5.79% (inactive); in test [8], 4.17% (inactive).
With `CC1=C(C(=O)N2CCCCC2)C2(CCC(C)CC2)OC1=O` (stereo not given), the viability was 90% in test [1]; 90% (inactive) in test [3]; 109% (inactive) in test [4]; 94.2% (inactive) in test [5]; 81.3% in test [6] (setting [9]); 94.2% in test [6] (setting [10]). Moreover, in test [2], the Her2 level is 102% (inactive). For the same molecule, the differential viability (reversal) in test [6] (H69AR cells + 2 uM doxorubicin) was 12.9% (inactive). The inhibition was -5.87% (inactive) in test [7] and -3.61% (inactive) in test [8].
Turning to `COC(=O)C1=C(N)Oc2cc(C)[nH]c(=O)c2C1c1ccncc1` (stereo not given), the viability in test [1] is 132%; in test [3], 132% (inactive); in test [4] it was 94.4% (inactive); in test [5], 94.7% (inactive); in test [6] (setting [9]), 87.3%; in test [6] (setting [10]), 94.7%. Also, in test [2], the Her2 level is 106% (inactive). In addition, the differential viability (reversal) in test [6] (H69AR cells + 2 uM doxorubicin) was 7.35% (inactive). The results for the inhibition in test [7] and in test [8] were -0.79% (inactive) and 5% (inactive), respectively.
Take `CCCC(=O)Nc1ccccc1-c1nnn(CC(=O)Nc2ccc(OCC)cc2)n1`: the viability in test [1] was 108%; in test [3], 108% (inactive); in test [4], 62% (inactive); in test [5] it was 89.1% (inactive); in test [6] (setting [9]), 97.9%; in test [6] (setting [10]), 89.1%. For the same molecule, the Her2 level in test [2] was 87% (inactive). For the same molecule, the differential viability (reversal) in test [6] (H69AR cells + 2 uM doxorubicin) is -8.82% (inactive). Moreover, the inhibition in test [7] is 1.82% (inactive); in test [8], -4.75% (inactive).
Take `Cc1cc(OCC(=O)N2CCCC2)cc(C)c1Cl`: the viability is 102% in test [1]; 102% (inactive) in test [3]; 101% (inactive) in test [4]; 89.6% (inactive) in test [5]; 73.5% in test [6] (setting [9]); 89.6% in test [6] (setting [10]). Moreover, the Her2 level in test [2] was 96% (inactive). The differential viability (reversal) in test [6] (H69AR cells + 2 uM doxorubicin) is 16.1% (inactive). Moreover, the results for the inhibition in test [7] and in test [8] were -6.8% (inactive) and -0.33% (inactive), respectively.
For `CCOC(=O)c1cnc(-n2cc(C)cn2)nc1Nc1ccccc1OC`, the viability was 92.5% in test [1]; 92.5% (inactive) in test [3]; 80.8% (inactive) in test [4]; 60.8% (inactive) in test [5]; 69.8% in test [6] (setting [9]); 60.8% in test [6] (setting [10]). Further, in test [2], the Her2 level is 94% (inactive). In addition, the differential viability (reversal) in test [6] (H69AR cells + 2 uM doxorubicin) is -8.94% (inactive). For the same molecule, the inhibition in test [7] is -4.55% (inactive); in test [8] it was -4.13% (inactive).
Consider `Cc1nc(SCCC(=O)O)c2ccccc2n1`, for which the viability is 98% in test [1]; 98% (inactive) in test [3]; 88.4% (inactive) in test [4]; 85.9% (inactive) in test [5]; 84% in test [6] (setting [9]); 85.9% in test [6] (setting [10]). Besides, in test [2], the Her2 level is 108% (inactive). Also, the differential viability (reversal) in test [6] (H69AR cells + 2 uM doxorubicin) is 1.88% (inactive). The inhibition in test [7] was -0.26% (inactive); in test [8], -0.5% (inactive).
For `CSc1ccc(S(=O)(=O)Nc2cccc(F)c2)cc1`, the viability in test [1] was 96%; in test [3], 96% (inactive); in test [4], 97.7% (inactive); in test [5], 97.3% (inactive); in test [6] (setting [9]), 97.6%; in test [6] (setting [10]), 97.3%. For the same molecule, the Her2 level in test [2] was 76% (inactive). Moreover, the differential viability (reversal) in test [6] (H69AR cells + 2 uM doxorubicin) was -0.325% (inactive). Further, the figures for the inhibition in test [7] and in test [8] were -5.26% (inactive) and -5.33% (inactive), respectively.
In the case of `CCCCC(=O)NCCc1ccc(S(N)(=O)=O)cc1`, the viability in test [1] is 104%; in test [3], 104% (inactive); in test [4] it was 95.4% (inactive); in test [5] it was 97.1% (inactive); in test [6] (setting [9]), 87.7%; in test [6] (setting [10]), 97.1%. For the same molecule, the Her2 level in test [2] is 104% (inactive). The differential viability (reversal) in test [6] (H69AR cells + 2 uM doxorubicin) was 9.4% (inactive). For the same molecule, the inhibition in test [7] was -2.16% (inactive); in test [8], 2.62% (inactive).
For `CCN1CCN(C(c2ccc(F)cc2)c2nnnn2Cc2cccs2)CC1` (stereo not given), the viability was 83% in test [1]; 83% (inactive) in test [3]; 89.4% (inactive) in test [4]; 94.9% (inactive) in test [5]; 86.4% in test [6] (setting [9]); 94.9% in test [6] (setting [10]). Further, the Her2 level in test [2] is 105% (inactive). Besides, in test [6] (H69AR cells + 2 uM doxorubicin), the differential viability (reversal) was 8.46% (inactive). Moreover, the inhibition in test [7] was -1.15% (inactive); in test [8], -0.17% (inactive).
For `CCOC(=O)c1ccc(CC2S/C(=C(\C#N)C(C)=O)NC2=O)cc1` (stereo not given), the viability in test [1] was 91.5%; in test [3], 91.5% (inactive); in test [4], 95.7% (inactive); in test [5] it was 89.6% (inactive); in test [6] (setting [9]), 93.7%; in test [6] (setting [10]) it was 89.6%. For the same molecule, the Her2 level in test [2] was 89.5% (inactive). Further, the differential viability (reversal) in test [6] (H69AR cells + 2 uM doxorubicin) is -4.15% (inactive). Besides, the inhibition in test [7] was -6.53% (inactive); in test [8], 1.94% (inactive).
Regarding `CC(NC(=O)Cc1cccs1)c1ccc2c(c1)OCO2` (stereo not given), the viability in test [1] is 125%; in test [3], 125% (inactive); in test [4] it was 108% (inactive); in test [5], 99.9% (inactive); in test [6] (setting [9]), 86.2%; in test [6] (setting [10]), 99.9%. For the same molecule, in test [2], the Her2 level is 81.5% (inactive). In addition, in test [6] (H69AR cells + 2 uM doxorubicin), the differential viability (reversal) was 13.7% (inactive). Also, the inhibition is -4.67% (inactive) in test [7] and -0.66% (inactive) in test [8].
In the case of `CCCn1cc(SCC(=O)NCc2ccco2)c2ccccc21`, the viability in test [1] is 98.5%; in test [3], 98.5% (inactive); in test [4] it was 92.3% (inactive); in test [5], 94% (inactive); in test [6] (setting [9]) it was 78.6%; in test [6] (setting [10]), 94%. Besides, the Her2 level in test [2] is 90% (inactive). For the same molecule, in test [6] (H69AR cells + 2 uM doxorubicin), the differential viability (reversal) was 15.4% (inactive). In addition, the inhibition was -5.47% (inactive) in test [7] and 0.48% (inactive) in test [8].
As for `COc1cccc(NC(=O)NC2(C(F)(F)F)Oc3ccccc3O2)c1`, the viability in test [1] is 91.5%; in test [3] it was 91.5% (inactive); in test [4] it was 69.1% (inactive); in test [5], 30.7% (active); in test [6] (setting [9]) it was 48.1%; in test [6] (setting [10]), 30.7%. For the same molecule, the Her2 level in test [2] is 98% (inactive). In addition, the differential viability (reversal) in test [6] (H69AR cells + 2 uM doxorubicin) is -17.4% (inactive). The inhibition in test [7] is -5.07% (inactive); in test [8], -0.16% (inactive).
In the case of `C/C(=N\O)C(=O)NCCCNCCCN(C)C`, the viability in test [1] is 104%; in test [3], 104% (inactive); in test [4], 117% (inactive); in test [5], 98.2% (inactive); in test [6] (setting [9]) it was 102%; in test [6] (setting [10]) it was 98.2%. In addition, the Her2 level in test [2] was 94.5% (inactive). In test [6] (H69AR cells + 2 uM doxorubicin), the differential viability (reversal) was -3.41% (inactive). In addition, the inhibition in test [7] is -6.16% (inactive); in test [8] it was 0.48% (inactive).
With `Cc1ccc(S(=O)(=O)CC(=O)N2CCCCCC2)cc1`, the viability in test [1] is 85.5%; in test [3] it was 85.5% (inactive); in test [4], 78.1% (inactive); in test [5], 92.7% (inactive); in test [6] (setting [9]), 90.7%; in test [6] (setting [10]), 92.7%. For the same molecule, the Her2 level in test [2] was 100% (inactive). Further, the differential viability (reversal) in test [6] (H69AR cells + 2 uM doxorubicin) was 1.99% (inactive). Further, the inhibition in test [7] is -5% (inactive); in test [8] it was -6.07% (inactive).
